Reference: ChEMBL document CHEMBL1129746, “Structure-based design of HIV protease inhibitors: sulfonamide-containing 5,6-dihydro-4-hydroxy-2-pyrones as non-peptidic inhibitors” (J Med Chem, 1996)

Assays:
[1] = target: Human immunodeficiency virus type 1 protease (Human immunodeficiency virus 1, UniProt Q72874); test: (§1) Tested for inhibition of HIV protease
Procedure, shortened: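 Ki measured against a tandemly linked (single-chain) HIV protease construct, used because the native dimeric enzyme dissociates at low enzyme concentration.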

Cathepsin E = target: T1, Cathepsin E (Homo sapiens, UniProt P14091); test: Compound was tested for inhibition human Cathepsin E
T1 sequence (P14091 whole entry): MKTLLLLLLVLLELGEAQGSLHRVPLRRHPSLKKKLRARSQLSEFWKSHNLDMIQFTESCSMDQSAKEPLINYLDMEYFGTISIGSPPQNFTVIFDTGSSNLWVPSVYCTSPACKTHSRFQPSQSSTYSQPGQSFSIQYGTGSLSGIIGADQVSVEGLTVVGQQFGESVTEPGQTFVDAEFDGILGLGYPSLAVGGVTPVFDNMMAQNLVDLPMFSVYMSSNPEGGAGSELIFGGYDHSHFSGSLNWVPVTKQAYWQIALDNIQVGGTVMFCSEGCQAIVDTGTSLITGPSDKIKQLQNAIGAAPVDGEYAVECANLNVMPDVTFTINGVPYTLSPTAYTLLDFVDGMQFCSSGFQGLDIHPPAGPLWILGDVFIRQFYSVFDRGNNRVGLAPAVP

[2] = target: Human immunodeficiency virus type 1 protease (Human immunodeficiency virus 1, UniProt Q72874, L33I/L63I/Q7K); test: Compound was tested for inhibition of HIV protease triple mutant (Q7K/L33I/L63I)
[3] = Oral bioavailability of compound reported after 5 mg/kg i.v. dose in rat; type: ADME, organism-based; conditions: in vivo, 10 mg/kg, in the assay text read “after 10 mg/kg oral dose” for “after 5 mg/kg i.v. dose”
Procedure, shortened: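 Rats given 10 mg/kg orally (n = 9) in 0.01 M sodium hydroxide, pH 10, at 2 mg/g, and 5 mg/kg intravenously (n = 3) in 10% propylene glycol/22.5% hydroxypropyl-β-cyclodextrin. Time-course blood levels compared; F calculated relative to the intravenous dose.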

[4] = Totla clearance of compound reported after 5 mg/kg i.v. dose in rat; type: ADME, organism-based; parameters: dose 5 mg/kg, route intravenous; conditions: in vivo, iv, read-out: CLtotal (converted)
Procedure, shortened: (§2)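 Rats (n = 3) dosed intravenously at 5 mg/kg in 10% propylene glycol with 22.5% (hydroxypropyl)-β-cyclodextrin (2 mg/g formulation). Blood levels followed over time to derive total clearance and steady-state volume.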

[5] = target: Human immunodeficiency virus type 1 protease (Human immunodeficiency virus 1) (UniProt Q72874); test: Compound was tested for inhibition of HIV protease in AZT Resistant HIV-1 clinical isolates in primary PBMC
Procedure, shortened: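 A panel of 10 AZT-resistant HIV-1 clinical isolates was grown in primary PBMC using a standardized PBMC drug-susceptibility assay.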

Pepsin A = Pepsin A (Homo sapiens, UniProt P0DJD9); test: Inhibition of human pepsin
Cathepsin D = Cathepsin D (Homo sapiens, UniProt P07339); test: Compound was tested for inhibition human Cathepsin D
[6] = Volume distribution of compound reported after 5 mg/kg i.v. dose in rat; type: ADME, organism-based; parameters: dose 5 mg/kg, route intravenous; conditions: in vivo, iv, read-out: Vss; procedure, shortened: as §2
in vivo = conditions: rat, plasma, iv, 5 mg/kg
[7] = target: Human immunodeficiency virus type 1 protease (Human immunodeficiency virus 1) (UniProt Q72874); test: as §1
[8] = target: Human immunodeficiency virus 1; test: Tested for antiviral activity in HIV-1 IIIB-infected H9 cells
[9] = test system: Human immunodeficiency virus type 1 protease (Human immunodeficiency virus 1), Q72874 [Q7K,L33I,L63I]

Sequence of Pepsin A (P0DJD9 whole entry): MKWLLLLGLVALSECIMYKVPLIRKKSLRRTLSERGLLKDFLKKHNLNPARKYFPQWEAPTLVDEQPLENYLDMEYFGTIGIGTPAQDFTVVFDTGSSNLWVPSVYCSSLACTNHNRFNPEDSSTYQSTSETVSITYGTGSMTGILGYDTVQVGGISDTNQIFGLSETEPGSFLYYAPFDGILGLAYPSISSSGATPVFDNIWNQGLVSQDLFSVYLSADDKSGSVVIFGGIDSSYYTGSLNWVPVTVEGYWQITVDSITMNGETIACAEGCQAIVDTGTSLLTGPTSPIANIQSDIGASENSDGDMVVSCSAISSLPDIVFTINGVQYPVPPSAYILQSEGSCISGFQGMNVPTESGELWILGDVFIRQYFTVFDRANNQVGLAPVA
Sequence of Cathepsin D (P07339 65-162 limits assumed): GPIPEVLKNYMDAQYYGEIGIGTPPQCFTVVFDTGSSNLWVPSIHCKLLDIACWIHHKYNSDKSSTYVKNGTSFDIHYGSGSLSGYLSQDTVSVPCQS
Sequence of Cathepsin D (P07339 169-412 limits assumed): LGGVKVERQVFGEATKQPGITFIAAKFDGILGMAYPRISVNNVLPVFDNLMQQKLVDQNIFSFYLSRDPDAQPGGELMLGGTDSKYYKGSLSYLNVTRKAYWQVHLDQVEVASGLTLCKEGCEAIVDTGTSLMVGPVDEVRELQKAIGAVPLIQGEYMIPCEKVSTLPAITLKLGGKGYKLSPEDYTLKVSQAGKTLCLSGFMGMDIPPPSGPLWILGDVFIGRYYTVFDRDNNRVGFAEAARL

In the case of `CCC[C@@]1(CCc2ccccc2)CC(=O)C([C@@H](CC)c2cccc(NS(=O)(=O)c3ccc(C(F)(F)F)cn3)c2)=C(O)O1` (stereo in doubt; form 1) [listing 1 of 2 here], the Ki [1] is reported as 0.22 nM.
In the case of `CCC[C@@]1(CCc2ccccc2)CC(O)=C([C@H](CC)c2cccc(NS(=O)(=O)c3ccc(C(F)(F)F)cn3)c2)C(=O)O1`, the Ki (Cathepsin E) is reported as 9000 nM, the Ki [2] is reported as < 1 nM and the bioavailability [3] is reported as 30%. For the same compound, the clearance [4] was 2.83 mL/min/kg, the IC90 [5] was 150 nM and the Ki (Pepsin A) was 2000 nM. It also gave a Ki (Cathepsin D) of 15000 nM, a Vd [6] of 0.51 L/kg and a half-life (in vivo) of 5.4 h.
Work on `CCC[C@@]1(CCc2ccccc2)CC(=O)C([C@@H](CC)c2cccc(NS(=O)(=O)c3ccc(C(F)(F)F)cn3)c2)=C(O)O1` (stereo in doubt; form 2) [listing 1 of 2 here] yielded a Ki [1] of 0.032 nM.
For `CCC[C@]1(CCc2ccccc2)CC(=O)C([C@@H](CC)c2cccc(NS(=O)(=O)c3cn(C)cn3)c2)=C(O)O1` (stereo in doubt; Vc) [listing 1 of 2 here], the IC90 [7] was > 1000 nM.
With `CCC[C@@]1(CCc2ccccc2)CC(=O)C([C@@H](CC)c2cccc(NS(=O)(=O)c3ccc(C#N)cn3)c2)=C(O)O1` the Ki [1] was 0.04 nM, the IC90 [7] was 890 nM and the IC50 [8] was 110 nM.
In the case of `CCC[C@]1(CCc2ccccc2)CC(=O)C([C@@H](CC)c2cccc(NS(=O)(=O)c3ccc(C#N)cn3)c2)=C(O)O1`, the Ki [1] is reported as 0.12 nM, the IC90 [7] is reported as > 1000 nM and the IC50 [8] is reported as > 1000 nM.
`CCCC1(CCc2ccccc2)CC(=O)C(C(CC)c2cccc(NS(=O)(=O)c3cccc4cccnc34)c2)=C(O)O1` (configuration not stated) showed a Ki [1] of 3 nM and an IC90 [7] of 3000 nM.
`CCC[C@]1(CCc2ccccc2)CC(=O)C([C@H](CC)c2cccc(NS(=O)(=O)c3ccc(C(F)(F)F)cn3)c2)=C(O)O1` showed a Ki [1] of 0.018 nM, an IC90 [7] of 840 nM and an IC50 [8] of 140 nM.
`CCC[C@]1(CCc2ccccc2)CC(=O)C([C@H](CC)c2cccc(NS(=O)(=O)c3ccc(C#N)cn3)c2)=C(O)O1` showed a Ki [1] of 0.1 nM, an IC90 [7] of 1000 nM and an IC50 [8] of 490 nM.
For `CCC[C@]1(CCc2ccccc2)CC(=O)C([C@@H](CC)c2cccc(NS(=O)(=O)c3cn(C)cn3)c2)=C(O)O1` (stereo in doubt; Vd) [listing 1 of 2 here], the IC90 [7] was > 1000 nM.
`CCC[C@]1(CCc2ccccc2)CC(=O)C([C@@H](CC)c2cccc(NS(=O)(=O)c3cn(C)cn3)c2)=C(O)O1` (stereo in doubt; Va) [listing 1 of 2 here] showed a Ki [1] of 0.12 nM and an IC50 [8] of 580 nM.
`CCC[C@@]1(CCc2ccccc2)CC(=O)C([C@@H](CC)c2cccc(NS(=O)(=O)c3ccc(C(F)(F)F)cn3)c2)=C(O)O1` (stereo in doubt; form 2) [listing 2 of 2 here] gave an IC90 [7] of 1800 nM.
`CCCC1(CCc2ccccc2)CC(=O)C(C(CC)c2cccc(NS(=O)(=O)c3ccc(C#N)cc3)c2)=C(O)O1` (configuration not stated) gave a Ki [1] of 8 nM and an IC90 [7] of 4200 nM.
In the case of `CCC[C@@]1(CCc2ccccc2)CC(=O)C([C@@H](CC)c2cccc(NS(=O)(=O)c3ccc(C(F)(F)F)cn3)c2)=C(O)O1` (stereo in doubt; form 1) [listing 2 of 2 here], the IC90 [7] is reported as 3000 nM.
With `CCCC1(CCc2ccccc2)CC(=O)C(C(CC)c2cccc(NS(=O)(=O)c3ccc(F)cc3)c2)=C(O)O1` (configuration not stated) the Ki [1] was 6 nM and the IC90 [7] was 4300 nM.
Work on `CCC[C@]1(CCc2ccccc2)CC(=O)C([C@@H](CC)c2cccc(NS(=O)(=O)c3cn(C)cn3)c2)=C(O)O1` (stereo in doubt; Va) [listing 2 of 2 here] yielded an IC90 [7] of 1000 nM.
`CCC[C@]1(CCc2ccccc2)CC(=O)C([C@@H](CC)c2cccc(NS(=O)(=O)c3cn(C)cn3)c2)=C(O)O1` (stereo in doubt; Vb) [listing 1 of 2 here] showed a Ki [1] of 0.06 nM and an IC50 [8] of 130 nM.
For `CCCC1(CCc2ccccc2)C=c2oc(=O)c(C(CC)c3ccccc3)c(O)c2=CC1` (configuration not stated), the Ki [1] was 35 nM.
For `CCCC1(CCc2ccccc2)CC(=O)C(C(CC)c2cccc(NS(=O)(=O)c3cn(C)cn3)c2)=C(O)O1` (configuration not stated), the IC50 [2] was 500 nM, the Ki [2] was 1 nM and the IC90 [9] was 900 nM.
In the case of `CCCC1(CCc2ccccc2)CC(=O)C(C(CC)c2cccc(NS(=O)(=O)c3ccccc3)c2)=C(O)O1` (configuration not stated), the Ki [1] is reported as 17 nM and the IC90 [7] is reported as 7300 nM.
`CCC[C@]1(CCc2ccccc2)CC(=O)C([C@@H](CC)c2cccc(NS(=O)(=O)c3cn(C)cn3)c2)=C(O)O1` (stereo in doubt; Vb) [listing 2 of 2 here] showed an IC90 [7] of 560 nM.
For `CCC[C@]1(CCc2ccccc2)CC(=O)C([C@@H](CC)c2cccc(NS(=O)(=O)c3cn(C)cn3)c2)=C(O)O1` (stereo in doubt; Vc) [listing 2 of 2 here], the Ki [1] was 1 nM and the IC50 [8] was > 1000 nM.
Compound `CCC(Cc1ccccc1)c1cc(O)c(C(CC)c2ccccc2)c(=O)o1` (configuration not stated) has an IC50 [8] of 3000 nM.
With `CCC[C@]1(CCc2ccccc2)CC(=O)C([C@@H](CC)c2cccc(NS(=O)(=O)c3cn(C)cn3)c2)=C(O)O1` (stereo in doubt; Vd) [listing 2 of 2 here] the Ki [1] was 0.03 nM and the IC50 [8] was > 1000 nM.
In the case of `CCC[C@@]1(CCc2ccccc2)CC(O)=C([C@H](CC)c2cccc(NS(=O)(=O)c3ccc(C#N)cn3)c2)C(=O)O1`, the Ki [1] is reported as 0.007 nM and the IC90 [7] is reported as 260 nM.
